Laboratory results: PubChem BioAssay AID488973 (NMMLSC, 2010)
Calls of active or inactive are those of the source.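 How the source made its calls: active means toxic dose over ten times the dose restoring drug killing, with toxic dose under 15 µM; inactive means the rest.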

System: Jurkat/DNR viability with daunorubicin, trypan blue, 7 d
Assay: chemoreversal in ABCB1 cells, dose response, ABC transporter inhibitor project, paired ABCG2 counter-screen, SAR hit validation (AID 488973)
Details: for CC50: measured here: toxicity without chemotherapeutic (TD50)
Method in brief: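 Test system: ABCB1-expressing drug-resistant Jurkat/DNR cells / Amount: 100,000 cells per mL / Dosing: test compound dose series from 0.1 to 100 µM / Incubation: 7-day exposure of cells to test compound / Technique: cell counting after trypan blue staining / Read-out basis: chemo-reversal 50% concentration (CR50) set against 50% toxic dose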

## COc1ccc(-c2cc3nc(-c4ccccc4)cc(N4CCN(C(=O)c5ccsc5)CC4)n3n2)cc1
  EC50: 0.14 µM (inactive)
  CC50: 4.9 µM

## O=C(c1ccncc1)N1CCN(c2cc(-c3ccccc3)nc3cc(-c4cccc(Cl)c4)nn23)CC1
  EC50: 0.25 µM (inactive)
  CC50: 10.9 µM

## O=C(c1ccoc1)N1CCN(c2cc(-c3ccncc3)nc3cc(-c4cccc(Cl)c4)nn23)CC1
  EC50: 0.6 µM (inactive)
  CC50: 13.5 µM

## O=C(c1ccoc1)N1CCN(c2cc(-c3ccccc3)nc3cc(-c4ccncc4)nn23)CC1
  EC50: 1.52 µM (inactive)
  CC50: 9.52 µM

## O=C(c1ccoc1)N1CCN(c2cc(-c3ccco3)nc3cc(-c4ccccc4)nn23)CC1
  EC50: 0.55 µM (inactive)
  CC50: 5.52 µM

## O=C(C1CCCO1)N1CCN(c2c3c(nc4cc(-c5cccc(F)c5)nn24)CCCC3)CC1 (centres undefined)
  EC50: 3.58 µM (inactive)
  CC50: 12.3 µM

## COc1ccc(-c2[nH]nc3nc(N4CCN(C(=O)c5ccoc5)CC4)cc(C(F)(F)F)c23)cc1
  EC50: 0.33 µM (inactive)
  CC50: 0.455 µM

## COc1cccc(-c2cc3nc(-c4ccco4)cc(N4CCN(C(=O)c5ccoc5)CC4)n3n2)c1
  EC50: 0.47 µM (inactive)
  CC50: 5.52 µM

## COc1cccc(C(=O)N2CCN(c3cc(-c4ccccc4)nc4cc(-c5cccc(Cl)c5)nn34)CC2)c1
  EC50: 0.35 µM
  CC50: > 100 µM

## O=C(c1ccoc1)N1CCN(c2cc(-c3ccco3)nc3cc(-c4cccc(Cl)c4)nn23)CC1
  EC50: 0.53 µM (inactive)
  CC50: 8.53 µM

## Cc1cc(N2CCN(C(=O)c3ccco3)CC2)n2nc(-c3ccccc3)nc2n1
  EC50: 4.92 µM (inactive)
  CC50: 11.8 µM

## Cc1nc2cc(-c3ccc(F)cc3)nn2c(N2CCN(C(=O)c3ccco3)CC2)c1C
  EC50: 1.82 µM (inactive)
  CC50: 5.33 µM

## O=C(c1cccnc1)N1CCN(c2cc(-c3ccccc3)nc3cc(-c4cccc(Cl)c4)nn23)CC1
  EC50: 0.17 µM (inactive)
  CC50: 4.72 µM

## CC(=O)N1CCN(c2c(C)c(C)nc3cc(-c4cccc(F)c4)nn23)CC1
  EC50: 19.8 µM (inactive)
  CC50: > 100 µM

## Cc1nc2cc(-c3ccc4c(c3)OCO4)nn2c(N2CCN(C(=O)c3ccoc3)CC2)c1C
  EC50: 0.13 µM
  CC50: > 100 µM

## Cc1nc2cc(-c3cccc(Cl)c3)nn2c(N2CCN(C(=O)c3ccco3)CC2)c1C
  EC50: 1.58 µM
  CC50: > 100 µM

## O=C(c1ccco1)N1CCN(c2cc(-c3ccccc3)nc3cc(-c4cccc(F)c4)nn23)CC1
  EC50: 0.58 µM (inactive)
  CC50: 2.16 µM

## Cc1cc(N2CCN(C(=O)c3ccco3)CC2)n2nc(C)c(-c3ccccc3)c2n1
  EC50: 3.58 µM (inactive)
  CC50: 3.31 µM

## O=C(c1ccco1)N1CCN(c2cc(Cc3ccccc3)nc3cc(-c4cccc(Cl)c4)nn23)CC1
  EC50: 1.41 µM (inactive)
  CC50: 8.47 µM

## Cc1nc2ncnn2c(N2CCN(C(=O)c3ccco3)CC2)c1Cc1ccccc1
  EC50: 12.3 µM (inactive)
  CC50: > 100 µM

## COc1cc(OC)cc(-c2cc3nc(C)c(C)c(N4CCN(C(=O)c5ccoc5)CC4)n3n2)c1
  EC50: 0.1 µM (inactive)
  CC50: 9.52 µM

## COc1cccc(-c2cc(N3CCN(C(=O)c4ccoc4)CC3)n3nc(-c4cccc(OC)c4)cc3n2)c1
  EC50: 0.03 µM (inactive)
  CC50: 7.93 µM

## Cc1ccc(-c2cc3nc(-c4ccccc4)cc(N4CCN(C(=O)c5ccoc5)CC4)n3n2)cc1
  EC50: 0.29 µM (inactive)
  CC50: 5.77 µM

## COc1ccc(-c2cc3nc(-c4ccccc4)cc(N4CCN(C(=O)c5ccoc5)CC4)n3n2)cc1
  EC50: 0.23 µM (inactive)
  CC50: 5.54 µM

## COc1ccc(-c2cc3nc(-c4ccccc4)cc(N4CCN(C(=O)c5ccccc5)CC4)n3n2)cc1
  EC50: 0.19 µM
  CC50: 16.9 µM

## O=C(Cc1ccccc1)N1CCN(c2cc(-c3ccccc3)nc3cc(-c4cccc(Cl)c4)nn23)CC1
  EC50: 0.51 µM
  CC50: 17.8 µM

## Cc1nc2cc(-c3cccc(Cl)c3)nn2c(N2CCN(C(=O)c3ccoc3)CC2)c1C
  EC50: 0.51 µM (inactive)
  CC50: 5.33 µM

## O=C(c1ccco1)N1CCN(c2cc(-c3ccccc3)nc3cc(-c4cccc(Cl)c4)nn23)CC1
  EC50: 0.7 µM (inactive)
  CC50: 3.18 µM

## COc1cccc(-c2cc3nc(C)c(C)c(N4CCN(Cc5ccco5)CC4)n3n2)c1
  EC50: 0.02 µM
  CC50: > 100 µM

## COc1ccc(-c2cc3nc(C)c(C)c(N4CCN(C(C)=O)CC4)n3n2)cc1
  EC50: 6 µM
  CC50: 105 µM

## COc1cccc(-c2cc3nc(C)c(C)c(N4CCN(C(=O)c5ccoc5)CC4)n3n2)c1
  EC50: 0.82 µM
  CC50: > 100 µM

## O=C(c1ccco1)N1CCN(c2c3c(nc4cc(-c5cccc(F)c5)nn24)CCCC3)CC1
  EC50: 2.94 µM (inactive)
  CC50: 5.32 µM

## COc1ccc(-c2cc3nc(C)c(C)c(N4CCN(C(=O)c5ccco5)CC4)n3n2)cc1
  EC50: 0.53 µM
  CC50: > 100 µM

## Cc1cc(N2CCN(C(=O)c3ccco3)CC2)n2nc(-c3ccc(F)cc3)cc2n1
  EC50: 5.33 µM (inactive)
  CC50: 4.2 µM

## COc1ccccc1-c1cc2nc(-c3ccccc3)cc(N3CCN(C(=O)c4ccoc4)CC3)n2n1
  EC50: 0.45 µM (inactive)
  CC50: 4.37 µM

## O=C(c1ccoc1)N1CCN(c2cc(-c3cccnc3)nc3cc(-c4cccc(Cl)c4)nn23)CC1
  EC50: 0.2 µM (inactive)
  CC50: 5.33 µM

## Cc1nc2cc(-c3cccc(Cl)c3)nn2c(N2CCN(C(=O)c3ccsc3)CC2)c1C
  EC50: 1.13 µM (inactive)
  CC50: 10.1 µM
